Assay results reported in ChEMBL document CHEMBL1629554, “Activity of the small modified amino acid alpha-hydroxy glycineamide on in vitro and in vivo human immunodeficiency virus type 1 capsid assembly and infectivity” (Antimicrob Agents Chemother, 2008).
The source made the active and inactive calls. The rule behind the calls is not given here.

Columns and labels:
[1] = system: Human immunodeficiency virus 1; test: Antiviral activity against reverse transcriptase and protease inhibitor-resistant HIV-1 isolate HI98-96 harboring reverse transcriptase D67N, T69N, K70R, A98G, M184V, T215F, K219Q and protease L63P, G73T, D60E, L90M mutant gene infected in human PBMC; format: functional, organism-based; settings: Human immunodeficiency virus 1, isolate HI98-96
Procedure, shortened: (§1)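 Clinical isolate stocks were grown in PBMC and titred by 10-fold serial dilution (TCID50). PBMC (600,000 cells/ml) were infected at 100 TCID50 and cultured with 1, 4, 16, 64 or 256 μM α-HGA, in duplicate, with untreated infected controls. Medium was changed on days 5–7. Supernatant p24 was measured by sandwich ELISA against a recombinant p24 standard up to day 14, and EC50 was derived.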

[2] = system: Human immunodeficiency virus 1; test: Antiviral activity against HIV-1 assessed as inhibition of viral p24 tubular protein assembly at 100 uM by TEM assay; format: functional, organism-based
[3] = Cytotoxic activity against human Molt4/C8 cells at 1000 uM after 14 days by trypan blue assay; format: cell-based; settings: molt-4, 336 h
Procedure, shortened: (§2)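 PBMC (600,000 cells/ml) or cell lines (200,000 cells/ml) cultured 14 days with 25, 100, 250, 500 or 1,000 μM compound; viable and dead cells counted in a counting chamber after 0.4% trypan blue staining.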

[4] = system: Human immunodeficiency virus 1; test: Antiviral activity against reverse transcriptase and protease inhibitor-resistant HIV-1 isolate HI98-100 harboring reverse transcriptase M41L, A98G, M184V, L210W, T215Y and protease L10F,K20R, M36I, M46I, L63P, V82A mutant gene infected in human PBMC; format: functional, organism-based; settings: Human immunodeficiency virus 1, isolate HI98-100; procedure, shortened: as §1
L1210 = test: Cytotoxic activity against mouse L1210 cells at 1000 uM after 14 days by trypan blue assay; format: cell-based; settings: l1210, 336 h; procedure, shortened: as §2
[5] = system: Human immunodeficiency virus 1; test: Antiviral activity against HIV-1 SF-2 infected in human H9 cells assessed as appearance of immature viral core morphology at 10 uM by TEM (reference value: 9%); format: functional
[6] = system: Human immunodeficiency virus 1; test: Antiviral activity against HIV-1 SF-2 infected in human H9 cells assessed as appearance of two separate core structured viral particles at 10 uM by TEM assay (reference value: 0%); format: functional
[7] = system: Human immunodeficiency virus 1; test: Antiviral activity against reverse transcriptase and protease inhibitor-resistant HIV-1 isolate HI97-59 harboring reverse transcriptase M184V, L210W, T215Y and protease L10I, L63T mutant gene infected in human PBMC; format: functional, organism-based; settings: Human immunodeficiency virus 1, isolate HI97-59; procedure, shortened: as §1
[8] = system: Human immunodeficiency virus 1; test: Antiviral activity against reverse transcriptase and protease inhibitor-resistant HIV-1 isolate HI90-79 harboring reverse transcriptase M230V and protease M36I, […], A71T, I93L mutant gene infected in human PBMC; format: functional, organism-based; settings: Human immunodeficiency virus 1, isolate HI90-79; procedure, shortened: as §1
[9] = system: Human immunodeficiency virus 1; test: Antiviral activity against reverse transcriptase and protease inhibitor-resistant HIV-1 isolate HI95-10 harboring reverse transcriptase V179I and protease M36I, L63P mutant gene infected in human PBMC; format: functional, organism-based; settings: Human immunodeficiency virus 1, isolate HI95-10; procedure, shortened: as §1
PBMC [10] = test: Effect on PHA-induced human PBMC cell proliferation up to 400 uM by beta scintillation counting; format: functional, cell-based
Procedure, shortened: (§3)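 PBMC (600,000 cells/ml) cultured 96 h in RPMI/10% FCS with PHA (2.5 μg/ml) and compound at 10–2,000 μM; [³H]thymidine (1 μCi/100,000 cells) added 8 h before end. Lysed cells harvested on nitrocellulose filters, cpm by β-scintillation counting. Untreated cells and cyclosporine (1 μg/ml) as controls.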

PBMC [11] = test: Effect on PHA-induced human PBMC cell proliferation at 2000 uM by beta scintillation counting; format: functional, cell-based; procedure, shortened: as §3
[12] = system: Human immunodeficiency virus 1; test: Antiviral activity against reverse transcriptase and protease inhibitor-resistant HIV-1 isolate HI96-88 harboring reverse transcriptase M41L, E44A, D67N, T69D, L210W, T215Y and protease L63P mutant gene infected in human PBMC; format: functional, organism-based; settings: Human immunodeficiency virus 1, isolate HI96-88; procedure, shortened: as §1
FM3A = test: Cytotoxic activity against mouse FM3A cells at 1000 uM after 14 days by trypan blue assay; format: cell-based; settings: 336 h; procedure, shortened: as §2
[13] = system: Human immunodeficiency virus 1; test: Antiviral activity against HIV-1 pNL4-3 infected in human PBMC; format: functional, organism-based; settings: Human immunodeficiency virus 1, pNL4-3
PBMC [14] = test: Cytotoxic activity against human PBMC at 1000 uM after 14 days by trypan blue assay; format: cell-based; settings: 336 h; procedure, shortened: as §2
[15] = system: Human immunodeficiency virus 1; test: Antiviral activity against HIV-1 assessed as inhibition of viral p24 tubular protein assembly at 50 uM by TEM assay; format: functional, organism-based
Human alphaherpesvirus 2 = test: Antiviral activity against Herpes simplex virus type 2 infected in HEL cells; format: functional, organism-based; settings: Human alphaherpesvirus 2, HEL
Procedure, shortened: (§4)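 Cell cultures grown to confluence in microtiter wells, inoculated with 100 TCID50 of virus; after 1 h adsorption, residual virus removed, then incubated with fivefold dilutions of test compound. Viral cytopathicity scored once complete in untreated infected control cultures.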

[16] = system: Human immunodeficiency virus 1; test: Antiviral activity against reverse transcriptase and protease inhibitor-resistant HIV-1 isolate HI98-82 harboring reverse transcriptase M184V and protease L10I, I47M, L63P, I93L mutant gene infected in human PBMC; format: functional, organism-based; settings: Human immunodeficiency virus 1, isolate HI98-82; procedure, shortened: as §1
H9 = test: Cytotoxic activity against human H9 cells at 1000 uM after 14 days by trypan blue assay; format: cell-based; settings: h9, 336 h; procedure, shortened: as §2
[17] = system: Vesicular stomatitis virus; test: Antiviral activity against Vesicular stomatitis virus infected in human HeLa cells; format: functional, organism-based
[18] = system: Human immunodeficiency virus 1; test: Antiviral activity against reverse transcriptase and protease inhibitor-resistant HIV-1 isolate HI93-124 harboring reverse transcriptase N67D, T69D, K70R, T215F, K219Q and protease […] mutant gene infected in human PBMC; format: functional, organism-based; settings: Human immunodeficiency virus 1, isolate HI93-124; procedure, shortened: as §1
[19] = system: Human immunodeficiency virus 1; test: Antiviral activity against reverse transcriptase and protease inhibitor-resistant HIV-1 isolate HI96-90 harboring reverse transcriptase M41L, E44A, V118L, M184V, L210W, T215Y and protease L10I, L63P mutant gene infected in human PBMC; format: functional, organism-based; settings: Human immunodeficiency virus 1, isolate HI96-90; procedure, shortened: as §1
[20] = system: Human immunodeficiency virus 1; test: Antiviral activity against reverse transcriptase and protease inhibitor-resistant HIV-1 isolate HI98-9 harboring reverse transcriptase M41L, M184V, T215Y and protease L10I, L24I, L63P, V77I, V82T/S mutant gene infected in human PBMC; format: functional, organism-based; settings: Human immunodeficiency virus 1, isolate HI98-9; procedure, shortened: as §1
[21] = system: Human immunodeficiency virus 1; test: Antiviral activity against HIV-1 3B infected in human PBMC; format: functional, organism-based; settings: Human immunodeficiency virus 1, 3B
[22] = system: Human immunodeficiency virus 1; test: Antiviral activity against HIV-1 SF-2 infected in human H9 cells assessed as appearance of empty core viral particles at 10 uM by TEM assay (reference value: 0%); format: functional
[23] = system: Human immunodeficiency virus 1; test: Antiviral activity against HIV-1 SF-2 infected in human PBMC; format: functional, organism-based; settings: Human immunodeficiency virus 1, SF-2
HeLa = test: Cytotoxic activity against human HeLa cells at 1000 uM after 14 days by trypan blue assay; format: cell-based; settings: 336 h; procedure, shortened: as §2
[24] = system: Human immunodeficiency virus 1; test: Antiviral activity against HIV-1 SF-2 infected in human H9 cells assessed as appearance of tubular core viral particles at 10 uM by TEM assay (reference value: 6%); format: functional
Human respirovirus 3 = test: Antiviral activity against Parainfluenza virus 3 infected in african green monkey Vero cells; format: functional, organism-based; settings: Human respirovirus 3, Vero; procedure, shortened: as §4
[25] = system: Human immunodeficiency virus 1; test: Antiviral activity against HIV-1 SF-2 infected in human H9 cells assessed as appearance of parallel slice of dense core viral particles at 10 uM by TEM assay (reference value: 41%); format: functional
[26] = system: Human immunodeficiency virus 1; test: Antiviral activity against reverse transcriptase and protease inhibitor-resistant HIV-1 isolate HI99-58 harboring reverse transcriptase D67N, K70R, A98S, Y181C, K219Q and protease M36I, L63P, I93L mutant gene infected in human PBMC; format: functional, organism-based; settings: Human immunodeficiency virus 1, isolate HI99-58; procedure, shortened: as §1
[27] = system: Human immunodeficiency virus 1; test: Antiviral activity against HIV-1 infected in human HeLa cells assessed as inhibition of viral p24 tubular assembly at 100 uM by TEM assay; format: functional, organism-based
Procedure, shortened: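 HeLa-tat cells (10⁵) seeded 1 day before, transfected (FuGENE6) with pC37M plasmid expressing p17-p24 fusion, 100 μM compound in culture medium. At 48–72 h posttransfection fixed in fresh 2.5% glutaraldehyde and intracellular tubular structures examined by TEM.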

[28] = system: Human immunodeficiency virus 1; test: Antiviral activity against HIV-1 assessed as inhibition of viral p24 tubular protein assembly at 100 uM by spectrophotometry; format: functional, organism-based
[29] = system: Human immunodeficiency virus 1; test: Antiviral activity against reverse transcriptase and protease inhibitor-resistant HIV-1 isolate HI94-18 harboring reverse transcriptase M230S mutant gene infected in human PBMC; format: functional, organism-based; settings: Human immunodeficiency virus 1, isolate HI94-18; procedure, shortened: as §1
[30] = system: Human immunodeficiency virus 1; test: Antiviral activity against reverse transcriptase and protease inhibitor-resistant HIV-1 isolate HI90-317 harboring reverse transcriptase M41L, T215Y and protease M36I, […], A71T, I93L mutant gene infected in human PBMC; format: functional, organism-based; settings: Human immunodeficiency virus 1, isolate HI90-317; procedure, shortened: as §1
CCRF-CEM = test: Cytotoxic activity against human CEM cells at 1000 uM after 14 days by trypan blue assay; format: cell-based; settings: 336 h; procedure, shortened: as §2
[31] = system: Human immunodeficiency virus 1; test: Antiviral activity against HIV-1 assessed as inhibition of viral p24 tubular protein assembly by spectrophotometry; format: functional, organism-based
[32] = system: Human immunodeficiency virus 1; test: Antiviral activity against reverse transcriptase and protease inhibitor-resistant HIV-1 isolate HI98-80 harboring reverse transcriptase M41L, D67N, M184V, T215F, K219Q and protease M36I mutant gene infected in human PBMC; format: functional, organism-based; settings: Human immunodeficiency virus 1, isolate HI98-80; procedure, shortened: as §1
[33] = system: Human immunodeficiency virus 1; test: Antiviral activity against HIV-1 SF-2 infected in human H9 cells assessed as appearance of tangential slice of dense core viral particles at 10 uM by TEM assay (reference value: 29%); format: functional
Vaccinia virus = test: Antiviral activity against Vaccinia virus infected in HEL cells; format: functional, organism-based; settings: Orthopoxvirus vaccinia
[34] = system: Human immunodeficiency virus 1; test: Antiviral activity against HIV-1 SF-2 infected in human H9 cells assessed as appearance of partially empty core viral particles at 10 uM by TEM assay (reference value: 13%); format: functional
[35] = system: Human immunodeficiency virus 1; test: Antiviral activity against reverse transcriptase and protease inhibitor-resistant HIV-1 isolate HI93-49 harboring reverse transcriptase L74V, V106I and protease […] mutant gene infected in human PBMC; format: functional, organism-based; settings: Human immunodeficiency virus 1, isolate HI93-49; procedure, shortened: as §1
[36] = system: Human immunodeficiency virus 1; test: Antiviral activity against HIV-1 SF-2 infected in human H9 cells assessed as appearance of distorted core structured viral particles by TEM assay; format: functional
[37] = system: Human immunodeficiency virus 1; test: Antiviral activity against HIV-1 SF-2 infected in human H9 cells assessed as appearance of irregular core viral particles at 10 uM by TEM assay (reference value: 1%); format: functional

## NC(=O)C(N)O (stereo not given)
[1]
  EC50: 4.6 µM
[2]
  inhibition: Active
[3]
  Activity: Non-toxic
[4]
  EC50: 16 µM
L1210
  Activity: Non-toxic
[5]
  Activity: 8%
[6]
  Activity: 4%
[7]
  EC50: 4.2 µM
[8]
  EC50: 24 µM
[9]
  EC50: 14 µM
PBMC [10]
  Activity: inactive
PBMC [11]
  Activity: inactive
[12]
  EC50: 24 µM
FM3A
  Activity: Non-toxic
[13]
  EC50: 1 µM
PBMC [14]
  Activity: Non-toxic
[15]
  inhibition: Active
Human alphaherpesvirus 2
  EC50: 2000 µM
[16]
  EC50: 33 µM
H9
  Activity: Non-toxic
[17]
  EC50: 2000 µM
[18]
  EC50: 33 µM
[19]
  EC50: 8.6 µM
[20]
  EC50: 34 µM
[21]
  EC50: 8 µM
[22]
  Activity: 9%
[23]
  EC50: 1 µM
HeLa
  Activity: Non-toxic
[24]
  Activity: 6%
Human respirovirus 3
  EC50: 2000 µM
[25]
  Activity: 11%
[26]
  EC50: 7.6 µM
[27]
  inhibition: Active
[28]
  inhibition: Active
[29]
  EC50: 16 µM
[30]
  EC50: 20 µM
CCRF-CEM
  Activity: Non-toxic
[31]
  inhibition: Active
[32]
  EC50: 5.5 µM
[33]
  Activity: 19%
Vaccinia virus
  EC50: 2000 µM
[34]
  Activity: 33%
[35]
  EC50: 15 µM
[36]
  Activity: 62%
[37]
  Activity: 10%
